# Measured values reported in PMC3494447 (British Journal of Cancer, 2012).
# Read-outs that look alike come from different tables or passages of the source.
# Legend:
# [1] = Plasma pharmacokinetics of chemotherapy in absence or presence of axitinib; format: in vivo, human; conditions: for Plasma pharmacokinetic parameters (Cmax, AUC, clearance, volume of distribution) in the absence or presence of axitinib: comparison in words; for clearance: CL; for Vd: Vz; for half-life: t½
# [2] = test system: patients with advanced solid tumours; format: in vivo, human; conditions: for Dose-limiting toxicities: first cycle; for MTD of axitinib: continuously
# [3] = test system: patients with advanced solid tumours; assay: Safety: treatment-related adverse events; format: in vivo, human
# Procedure, shortened: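 Adverse events were monitored throughout in every patient given ≥1 dose and graded by CTCAE version 3.0. Physical examinations were done at baseline, on days 1, 8 and 15 of each cycle and 28 days after the last dose.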
# [4] = test system: patients with advanced solid tumours; assay: Haematologic laboratory abnormalities; format: in vivo, human; conditions: All grades; Total column = both chemotherapy cohorts
# advanced solid tumours = assay: Best tumour response by RECIST 1.0; format: in vivo, human
# [5] = format: in vivo; conditions: human, plasma, oral; for AUC(0-t): AUC0-24, Mean (%CV); for Cmax / Vd/F / half-life: Mean (%CV); for Vd/F: Vz/F; for half-life: t½
# human liver microsomes = conditions: in vitro, ref unpublished data; cited from earlier work
# [6] = test system: patients with advanced NSCLC; conditions: phase II, single-agent axitinib, ref Schiller et al, 2009; cited from earlier work
# [7] = human, plasma, intravenous, Mean (%CV), gemcitabine (+cisplatin) + axitinib, cycle 1 day 1, n=17
# [8] = human, plasma, intravenous, Mean (%CV), gemcitabine (+cisplatin) without axitinib, cycle 2, n=17
# [9] = human, plasma, intravenous, Mean (%CV), paclitaxel (+carboplatin) + axitinib, cycle 1 day 1, n=12
# [10] = human, plasma, intravenous, Mean (%CV), paclitaxel (+carboplatin) without axitinib, cycle 2 day 1, n=12
# [11] = carboplatin (+paclitaxel) + axitinib, cycle 1 day 1, PUF, n=12
# [12] = carboplatin (+paclitaxel) without axitinib, cycle 2 day 1, PUF, n=12
# [13] = All grades, Total column = both chemotherapy cohorts
# [14] = grade >=3, across both treatment arms
# [15] = 5 mg b.i.d., axitinib 5 mg b.i.d. + gemcitabine/cisplatin, cycle 1 day 1
# [16] = 5 mg b.i.d., axitinib + paclitaxel/carboplatin, cycle 1 day 1, dose-normalised to 5 mg b.i.d.
# [17] = 5 mg b.i.d., axitinib alone, steady state, cohorts 1–3 pooled, dose-normalised to 5 mg b.i.d.
# [18] = 5 mg, axitinib alone 5 mg b.i.d., steady state, gemcitabine/cisplatin cohort
smiles,measurement,setting,value
"Nc1ccn([C@@H]2O[C@H](CO)[C@@H](O)C2(F)F)c(=O)n1 [Gemcitabine, 2′,2′-difluorodeoxycytidine]","Plasma pharmacokinetic parameters (Cmax, AUC, clearance, volume of distribution) in the absence or presence of axitinib",[1],similar
same,AUC(0-inf),"[1]; human, plasma, intravenous",11700 ng·h/mL
same,clearance,[1]; [7],3620 mL/min
same,clearance,[1]; [8],3730 mL/min
same,Vd,[1]; [7],95.5 L
same,Vd,[1]; [8],91.5 L
"O=c1ccn([C@@H]2O[C@H](CO)[C@@H](O)C2(F)F)c(=O)[nH]1 [dFdU, 2′,2′-difluorodeoxyuridine]","Plasma pharmacokinetic parameters (Cmax, AUC, clearance, volume of distribution) in the absence or presence of axitinib",[1],similar
"CC(=O)O[C@H]1C(=O)[C@@]2(C)[C@H]([C@H](OC(=O)c3ccccc3)[C@]3(O)C[C@H](OC(=O)[C@H](O)[C@@H](NC(=O)c4ccccc4)c4ccccc4)C(C)=C1C3(C)C)[C@]1(OC(C)=O)CO[C@@H]1C[C@@H]2O [Paclitaxel, paclitaxel]","Plasma pharmacokinetic parameters (Cmax, AUC, clearance, volume of distribution) in the absence or presence of axitinib",[1],similar
same,clearance,[1]; [9],303 mL/min
same,clearance,[1]; [10],360 mL/min
same,Cmax,"[1]; human, plasma, intravenous, Cmax, Mean (%CV), paclitaxel (+carboplatin) + axitinib, cycle 1 day 1, plasma, n=12",7180 ng/mL
same,Vd,[1]; [9],229 L
same,Vd,[1]; [10],285 L
same,half-life,[1]; [9],8.64 h
same,half-life,[1]; [10],8.36 h
"N.N.O=C([O-])C1(C(=O)[O-])CCC1.[Pt+2] [Carboplatin, carboplatin]","CL, Mean (%CV)",[1]; [11],13.7 (31) l h^−1
same,"Vz, Mean (%CV)",[1]; [11],44.8 (15) l
same,"t½, Mean (%CV)",[1]; [11],2.44 (29) h
same,"CL, Mean (%CV)",[1]; [12],12.6 (32) l h^−1
same,"Vz, Mean (%CV)",[1]; [12],45.2 (18) l
same,"t½, Mean (%CV)",[1]; [12],2.62 (21) h
same,"Plasma pharmacokinetic parameters (Cmax, AUC, clearance, volume of distribution) in the absence or presence of axitinib",[1],similar
"CNC(=O)c1ccccc1Sc1ccc2c(/C=C/c3ccccn3)n[nH]c2c1 [Axitinib, axitinib]",Dose-limiting toxicities,[2]; axitinib 5 mg b.i.d. with gemcitabine/cisplatin,fatigue
same,Dose-limiting toxicities,"[2]; cohort 1, axitinib lead-in 1 mg b.i.d., with paclitaxel/carboplatin",None
same,Dose-limiting toxicities,"[2]; cohort 2, axitinib lead-in 3 mg b.i.d., with paclitaxel/carboplatin",None
same,Dose-limiting toxicities,"[2]; cohort 3, axitinib 5 mg b.i.d., with paclitaxel/carboplatin",Febrile neutropenia (n=1)
same,Dose-limiting toxicities,"[2]; cohort 3, axitinib 5 mg b.i.d., with paclitaxel/carboplatin, listed as axitinib",febrile neutropenia
same,MTD of axitinib,[2]; with cisplatin 80 mg m^-2 (day 1) and gemcitabine 1250 mg m^-2 (days 1 and 8),5 mg b.i.d.
same,MTD of axitinib,[2]; with paclitaxel 200 mg m^-2 and carboplatin AUC 6 mg min ml^-1,5 mg b.i.d.
same,Grade >=3 haemoptysis,[3]; 12 patients with squamous cell NSCLC,No grade⩾3 haemoptysis occurred
same,"Decreased appetite, treatment-related AE",[3]; [13],7 (14.3) n (%)
same,"Diarrhoea, treatment-related AE",[3]; [13],17 (34.7) n (%)
same,"Dizziness, treatment-related AE",[3]; [13],5 (10.2) n (%)
same,"Dysgeusia, treatment-related AE",[3]; [13],6 (12.2) n (%)
same,"Dysphonia, treatment-related AE",[3]; [13],7 (14.3) n (%)
same,"Epistaxis, treatment-related AE",[3]; [13],8 (16.3) n (%)
same,"Fatigue, treatment-related AE",[3]; [13],14 (28.6) n (%)
same,"Hand–foot syndrome, treatment-related AE",[3]; [13],9 (18.4) n (%)
same,"Headache, treatment-related AE",[3]; [13],7 (14.3) n (%)
same,"Hypertension, treatment-related AE",[3]; [13],18 (36.7) n (%)
same,"Nausea, treatment-related AE",[3]; [13],8 (16.3) n (%)
same,"Proteinuria, treatment-related AE",[3]; [13],10 (20.4) n (%)
same,"Rash, treatment-related AE",[3]; [13],7 (14.3) n (%)
same,Anaemia reported as treatment-related AE,"[3]; Grade 3/4, all patients",2.0%
same,Leukopenia reported as treatment-related AE,"[3]; Grade 3/4, all patients",2.0%
same,Treatment-related diarrhoea,"[3]; all grades, all 49 patients",34.7%
same,Treatment-related fatigue,"[3]; all grades, all 49 patients",28.6%
same,Treatment-related hypertension,"[3]; all grades, all 49 patients",36.7%
same,Grade 5 treatment-related AEs,[3]; all patients,No cases
same,Grade >=3 haemoptysis,[3]; all patients,No cases
same,Patients with axitinib dose reduced,[3]; gemcitabine/cisplatin cohort,28.6%
same,Patients with axitinib dosing interrupted,[3]; gemcitabine/cisplatin cohort,66.7%
same,Treatment-related fatigue,[3]; [14],10.2%
same,Treatment-related hypertension,[3]; [14],10.2%
same,Patients with axitinib dose reduced,[3]; paclitaxel/carboplatin cohorts,35.7%
same,Patients with axitinib dosing interrupted,[3]; paclitaxel/carboplatin cohorts,35.7%
same,"Anaemia, haematologic laboratory abnormality",[4],48 (100) n (%)
same,"Leukopenia, haematologic laboratory abnormality",[4],46 (95.8) n (%)
same,"Lymphopenia, haematologic laboratory abnormality",[4],40 (83.3) n (%)
same,"Neutropenia, haematologic laboratory abnormality",[4],46 (95.8) n (%)
same,"Thrombocytopenia, haematologic laboratory abnormality",[4],43 (89.6) n (%)
same,"Objective responses, number of patients",advanced solid tumours; other tumour types,5 n
same,"Objective responses, number of patients",advanced solid tumours; patients with NSCLC,5 n
same,"Objective responses, number of patients",advanced solid tumours; patients with melanoma,2 n
same,"Objective responses, number of patients",advanced solid tumours; patients with ovarian cancer,3 n
same,AUC(0-t),[5]; [15],444 ng·h/mL
same,AUC(0-t),[5]; [16],535 ng·h/mL
same,AUC(0-t),[5]; [17],404 ng·h/mL
same,Cmax,"[5]; 5 mg b.i.d., axitinib 5 mg b.i.d. + gemcitabine/cisplatin, cycle 1 day 1, n=20",41.7 ng/mL
same,Cmax,"[5]; 5 mg b.i.d., axitinib + paclitaxel/carboplatin, cycle 1 day 1, cohorts 1–3 pooled, dose-normalised to 5 mg b.i.d., n=12",46 ng/mL
same,Cmax,"[5]; 5 mg b.i.d., axitinib alone, steady state, cycle 1 day –1, cohorts 1–3 pooled, dose-normalised to 5 mg b.i.d., n=12",39 ng/mL
same,Vd/F,[5]; [15],168 L
same,Vd/F,[5]; [16],133 L
same,Vd/F,[5]; [17],108 L
same,half-life,[5]; [15],2.66 h
same,AUC(0-t),[5]; [18],416 ng·h/mL
same,Cmax,"[5]; 5 mg, axitinib alone 5 mg b.i.d., steady state, gemcitabine/cisplatin cohort, n=20",41 ng/mL
same,Vd/F,[5]; [18],157 L
same,half-life,[5]; [18],2.68 h
same,half-life,"[5]; axitinib + paclitaxel/carboplatin, cycle 1 day 1",2.7 h
same,Enzymes mediating axitinib metabolism,human liver microsomes,"primarily mediated by CYP3A4 and to a lesser extent by CYP1A2, CYP2C19 and UDP-glucuronosyltransferase 1A1"
same,median OS,[6],14.8 months
